# Data from article PMC5643981 (Chemical Science, 2017).
# Marks after values point to notes of the source that are not given here.
# What was measured:
# [1] = system: Pseudomonas aeruginosa strain PAO1 biofilm; experiment: Dispersal of preformed biofilm; type: cell-based
# Procedure, shortened: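 Biofilm formed 24 h at 37 °C, static, in 0.25% (w/v) nutrient broth no. 2 from washed overnight PAO1 (OD600 1) without compound. Wells washed twice with water, then given sterile-filtered test compound plus polymyxin B in the same broth for another 24 h at 37 °C, static. After two washes, stained with 0.5 mM WST-8 + 20 μM phenazine ethosulfate (2.5–3 h, 37 °C); supernatant A450 read.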
# [2] = system: Pseudomonas aeruginosa strain PAO1 biofilm; experiment: Biofilm inhibition; type: cell-based
# Procedure, shortened: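 PAO1 grown overnight in LB at 37 °C with 180 rpm shaking, washed in 0.25% (w/v) nutrient broth no. 2 and set to OD600 1. 20 μL goes into 180 μL of the same medium with sterile-filtered test compound and polymyxin B. Incubated humid, static, 24–25 h at 37 °C, washed twice with water. Viability read by 0.5 mM WST-8 + 20 μM phenazine ethosulfate (2.5–3 h, 37 °C), supernatant A450.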
substance,measurement,setting,value
Polymyxin B [Pmx],"Dispersal, Pmx with 29b",[1]; Measured with 8 μg mL^–1 of 29b in the presence of 1.5 μg mL^–1 of Pmx,100% ^i
same,"Dispersal, Pmx with 36b",[1]; Measured with 8 μg mL^–1 of 36b in the presence of 1.5 μg mL^–1 of Pmx,100% ^i
same,MBIC of Pmx +0.5 μg mL^–1 36b,[2]; Pmx in the presence of 0.5 μg mL^–1 36b,1.5 μg mL^–1
same,MBIC of Pmx +1 μg mL^–1 29b,[2]; Pmx in the presence of 1 μg mL^–1 29b,1.5 μg mL^–1
